# Measured values as given in ChEMBL document CHEMBL3421632, “Rational design of triazololipopeptides analogs of kisspeptin inducing a long-lasting increase of gonadotropins” (J Med Chem, 2015).
# The source made the active and inactive calls. The rule behind the calls is not given here. *1 amine or outer side, *2 acyl side, *3 side chain or, on linkers, in order; H or OH if unused. Where a SMILES comes first, the peptide text is derived from it. Side-chain parts run from the residue outwards. [ ]: non-standard residue; d: D form. The star is where a group is joined. Glyψ(1,4-Tz)Leu = CC(C)C[C@@H](C(=O)[*:2])n1cc(CN[*:1])nn1; γGlu = O=C(O)[C@H](CCC(=O)[*:2])N[*:1]; Palmitoyl = CCCCCCCCCCCCCCCC(=O)*; azaGly = NNC(=O)O
# Key:
# [1] = Stability in Ile-de-France ewe serum assessed as intact compound level at 50 uM incubated for 6 hrs by HPLC method; format: ADME, cell-free, Ovis aries; conditions: female, sheep, read-out: Stability
# How it was run: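 Ile-de-France ewe serum, stored at −20 °C and preheated 30 min at 39 °C. Peptide at 50 μM final, with L-phenylalaninol internal calibrator, incubated at 39 °C. Proteins precipitated with MeCN and spun; supernatant run on RP-HPLC (2–52% MeCN/0.1% TFA over 5 min, UV 214 nm, plus MS). Intact peak given as % of t = 0 area; five independent experiments.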
# KiSS-1 receptor [2] = biological target: T1, KiSS-1 receptor (Homo sapiens, UniProt Q969F8); assay: Agonist activity at human wild-type KISS1R expressed in HEK293 cells assessed as induction of intracellular Ca2+ mobilization after 30 mins by Fluo4 NW Ca2+ assay; format: functional, cell-based
# How it was run: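 HEK293 stably expressing HA-tagged wild-type human KISS1R, plated 40 000 cells/well 48 h prior. Loaded with Fluo4 NW dye 30 min at 37 °C plus 30 min at rt. Basal read 5× at 7 s intervals, compound added (final 1 pM–1 μM), Ca2+ followed 7 min. Mean basal subtracted, AUC plotted against concentration, sigmoid fit gives EC50. Nontransfected HEK293 served as control.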
# Ovis aries [3] = assay: Increase in FSH level in anoestrus Ile-de-France ewe at 5 nmol, iv by radioimmunoassay; format: functional, organism-based
# How it was run: (§1)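 Intact acyclic anoestrous Ile-de-France ewes (3–5 y, 55–70 kg), jugular catheter placed the day before. Single iv bolus. Basal sampled every 10 min for 30 min, then every 10 min for 2 h, every 20 min for 4 h, then hourly. Plasma FSH measured by RIA with Tucker reagents (sensitivity 0.1 ng/mL), AUC computed; mean ± SEM, N = 4–6.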
# Ovis aries [4] = assay: Increase in peak plasma LH level in anoestrus Ile-de-France ewe at 15 nmol, iv by radioimmunoassay (reference value: 0.3 +/- 0.15 ng/ml); format: functional
# How it was run: (§2)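 Intact acyclic anoestrous Ile-de-France ewes (3–5 y, 55–70 kg), jugular catheter placed the day before. Single iv bolus of 1–15 nmol/ewe. Basal LH taken every 10 min for 30 min, then every 10 min for 2 h, every 20 min for 4 h, then hourly. Plasma LH by RIA (1051-CY-LH standard, sensitivity 0.1 ng/mL). Peak, duration and AUC derived; mean ± SEM, N = 4–6.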
# Ovis aries [5] = assay: Increase in peak plasma LH level in anoestrus Ile-de-France ewe at 5 nmol, iv by radioimmunoassay relative to untreated control; format: functional; how it was run: as §2
# Homo sapiens = species: Homo sapiens; assay: Selectivity index, ratio of EC50 for human NPFF1R to EC50 for human wild-type KISS1R
# Ovis aries [6] = assay: Increase in FSH level in anoestrus Ile-de-France ewe at 1 nmol, iv by radioimmunoassay; format: functional, organism-based; how it was run: as §1
# [7] = biological target: Neuropeptide FF receptor 1 (Homo sapiens, UniProt Q9GZQ6); assay: Agonist activity at human NPFF1R expressed in CHO cells assessed as effect on forskolin-induced cAMP accumulation after 15 mins by luminescence based assay; format: functional, cell-based
# How it was run: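 CHO cells stably expressing hNPFF1R (Gαi-coupled), transfected with GloSensor; seeded 30 000 cells/well 24 h before, PBS-washed twice, loaded with GloSensor cAMP reagent 2 h. Compound added, luminescence read 15 min, then 300 nM forskolin + 0.25 mM IBMX added and read a further 120 min. Signal AUC plotted against concentration, sigmoid fit for EC50.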
# Ovis aries [8] = assay: Increase in maximal amplitude of plasma LH level in anoestrus Ile-de-France ewe at 1 to 15 nmol, iv by radioimmunoassay; format: functional, organism-based; how it was run: as §2
# Ovis aries [9] = assay: Increase in total plasma LH level in anoestrus Ile-de-France ewe at 1 to 15 nmol, iv by radioimmunoassay; format: functional, organism-based; how it was run: as §2
# Ovis aries [10] = assay: Increase in FSH level in anoestrus Ile-de-France ewe at 15 nmol, iv by radioimmunoassay; format: functional, organism-based; how it was run: as §1
# Ovis aries [11] = assay: Increase in peak plasma LH level in anoestrus Ile-de-France ewe at 15 nmol, iv by radioimmunoassay relative to untreated control; format: functional; how it was run: as §2
# Ovis aries [12] = assay: Increase in peak plasma LH level in anoestrus Ile-de-France ewe at 5 nmol, iv by radioimmunoassay (reference value: 0.2 +/- 0.09 ng/ml); format: functional; how it was run: as §2
# Ovis aries [13] = assay: Increase in total plasma LH level in anoestrus Ile-de-France ewe at 1 nmol, iv by radioimmunoassay; format: functional; how it was run: as §2
# Ovis aries [14] = assay: Increase in time duration of increase of plasma LH level in anoestrus Ile-de-France ewe at 15 nmol, iv by radioimmunoassay; format: functional; how it was run: as §2
# Ovis aries [15] = assay: Increase in time duration of increase of plasma LH level in anoestrus Ile-de-France ewe at 1 to 15 nmol, iv by radioimmunoassay; format: functional, organism-based; how it was run: as §2
# Ovis aries [16] = assay: Increase in total plasma LH level in anoestrus Ile-de-France ewe at 15 nmol, iv by radioimmunoassay; format: functional; how it was run: as §2
# Ovis aries [17] = assay: Increase in peak plasma LH level in anoestrus Ile-de-France ewe at 1 nmol, iv by radioimmunoassay (reference value: 0.3 +/- 0.09 ng/ml); format: functional; how it was run: as §2
# KiSS-1 receptor [18] = biological target: T1, KiSS-1 receptor; assay: Potency index, ratio of EC50 for KP10 to EC50 for compound for agonist activity at human wild-type KISS1R expressed in HEK293 cells assessed as induction of intracellular Ca2+ mobilization after 30 mins by Fluo4 NW Ca2+ assay; format: functional, cell-based
# How it was run: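 Ratio of KP10 EC50 to analog EC50, both measured by Fluo4 NW Ca2+ mobilization in HEK293 cells stably expressing HA-tagged human KISS1R. AUC from 7 min of monitoring, concentrations 1 pM–1 μM, sigmoid fit.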
# Ovis aries [19] = assay: Increase in total plasma LH level in anoestrus Ile-de-France ewe at 5 nmol, iv by radioimmunoassay; format: functional, organism-based; how it was run: as §2
# Ovis aries [20] = assay: Increase in maximal amplitude of plasma LH level in anoestrus Ile-de-France ewe at 5 nmol, iv by radioimmunoassay (reference value: 0.4 +/- 0.2 ng/ml); format: functional; how it was run: as §2
# Ovis aries [21] = assay: Increase in duration of increase of plasma LH level in anoestrus Ile-de-France ewe at 5 nmol, iv by radioimmunoassay; format: functional; how it was run: as §2
# [22] = Drug metabolism in Ile-de-France ewe serum assessed as cleavage at C and N-termini of azaGly bond at 50 uM incubated for 6 hrs by LC-MS method; format: ADME, cell-free, Ovis aries; conditions: sheep
# T1 sequence (Q969F8 whole entry): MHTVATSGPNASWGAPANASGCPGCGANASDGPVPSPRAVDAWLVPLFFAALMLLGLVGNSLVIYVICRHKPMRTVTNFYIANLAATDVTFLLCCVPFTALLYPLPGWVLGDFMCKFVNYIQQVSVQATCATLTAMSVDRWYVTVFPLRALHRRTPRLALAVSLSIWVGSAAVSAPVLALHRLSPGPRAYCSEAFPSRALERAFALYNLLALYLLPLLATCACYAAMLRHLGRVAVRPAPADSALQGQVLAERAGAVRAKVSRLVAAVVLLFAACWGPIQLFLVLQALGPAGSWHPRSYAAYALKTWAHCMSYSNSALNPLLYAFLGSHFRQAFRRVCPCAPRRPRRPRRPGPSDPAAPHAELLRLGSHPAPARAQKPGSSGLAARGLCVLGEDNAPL
# Chain of Neuropeptide FF receptor 1 (Q9GZQ6 whole entry): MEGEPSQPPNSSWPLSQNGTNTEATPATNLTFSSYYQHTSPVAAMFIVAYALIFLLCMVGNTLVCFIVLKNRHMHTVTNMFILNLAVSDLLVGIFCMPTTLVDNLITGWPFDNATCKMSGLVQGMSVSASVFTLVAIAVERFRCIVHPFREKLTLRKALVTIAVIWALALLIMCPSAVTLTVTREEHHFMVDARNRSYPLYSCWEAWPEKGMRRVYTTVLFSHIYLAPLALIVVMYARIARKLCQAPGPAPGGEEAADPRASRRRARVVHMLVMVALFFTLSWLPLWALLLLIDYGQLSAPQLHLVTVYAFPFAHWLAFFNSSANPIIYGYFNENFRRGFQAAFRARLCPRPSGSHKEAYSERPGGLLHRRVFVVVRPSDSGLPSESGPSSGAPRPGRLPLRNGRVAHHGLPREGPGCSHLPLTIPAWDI
smiles,measurement,setting,value
CC(=O)N[C@@H](Cc1ccc(O)cc1)C(=O)N[C@@H](CC(N)=O)C(=O)N[C@@H](Cc1c[nH]c2ccccc12)C(=O)N[C@@H](CC(N)=O)C(=O)N[C@@H](CO)C(=O)N[C@@H](Cc1ccccc1)c1cn(Cc2cn([C@@H](CC(C)C)C(=O)N[C@@H](CCCNC(=N)N)C(=O)N[C@@H](Cc3ccc(O)cc3)C(N)=O)nn2)nn1,"remaining at 6 h, 50 µM",[1],50.7%
same,EC50,KiSS-1 receptor [2],120 nM
CCCCCCCCCCCCCCCC(=O)NCCCC[C@H](NC(=O)[C@H](Cc1ccc(O)cc1)NC(C)=O)C(=O)N[C@@H](Cc1c[nH]c2ccccc12)C(=O)N[C@@H](CC(N)=O)C(=O)N[C@@H](CO)C(=O)N[C@@H](Cc1ccccc1)C(=O)NCC(=O)N[C@@H](CC(C)C)C(=O)N[C@@H](CCCNC(=N)N)C(=O)N[C@@H](Cc1ccc(O)cc1)C(N)=O (Ac-YK(Palmitoyl)WNSFGLRY-NH2),EC50,KiSS-1 receptor [2],182 nM
CCCCCCCCCCCCCCCC(=O)N[C@@H](CCC(=O)NCCCC[C@H](NC(=O)[C@H](Cc1ccc(O)cc1)NC(C)=O)C(=O)N[C@@H](Cc1c[nH]c2ccccc12)C(=O)N[C@@H](CC(N)=O)C(=O)N[C@@H](CO)C(=O)N[C@@H](Cc1ccccc1)C(=O)NCC(=O)N[C@@H](CC(C)C)C(=O)N[C@@H](CCCNC(=N)N)C(=O)N[C@@H](Cc1ccc(O)cc1)C(N)=O)C(=O)O (Ac-YK([γGlu-Palmitoyl])WNSFGLRY-NH2),EC50,KiSS-1 receptor [2],2.9 nM
"CCCCCCCCCCCCCCCC(=O)N[C@@H](CCC(=O)NCCCC[C@H](NC(=O)[C@H](Cc1ccc(O)cc1)NC(C)=O)C(=O)N[C@@H](Cc1c[nH]c2ccccc12)C(=O)N[C@@H](CC(N)=O)C(=O)N[C@@H](CO)C(=O)N[C@@H](Cc1ccccc1)C(=O)NCc1cn([C@@H](CC(C)C)C(=O)N[C@@H](CCCNC(=N)N)C(=O)N[C@@H](Cc2ccc(O)cc2)C(N)=O)nn1)C(=O)O (Ac-YK([γGlu-Palmitoyl])WNSF[Glyψ(1,4-Tz)Leu]RY-NH2)",Activity,Ovis aries [3],inactive
same,Activity,Ovis aries [4],13.3 ng/mL
same,fold change (FC),Ovis aries [5],25
same,Ratio EC50,Homo sapiens,> 100
same,Activity,Ovis aries [6],inactive
same,EC50,[7],222 nM
same,Activity,Ovis aries [8],Dose-dependent effect
same,EC50,KiSS-1 receptor [2],1.6 nM
same,Activity,Ovis aries [9],Dose-dependent effect
same,Activity,Ovis aries [10],Active
same,fold change (FC),Ovis aries [11],40
same,Activity,Ovis aries [12],5.3 ng/mL
same,Activity,Ovis aries [13],274 ng·min/mL
same,Time,Ovis aries [14],>9 h
same,Activity,Ovis aries [15],Dose-dependent effect
same,Activity,Ovis aries [16],2400 ng·min/mL
same,Activity,Ovis aries [17],1.1 ng/mL
CCCCCCCCCCCCCCCC(=O)NCCCC[C@H](NC(=O)[C@H](CC(N)=O)NC(=O)[C@H](Cc1ccc(O)cc1)NC(C)=O)C(=O)N[C@@H](CC(N)=O)C(=O)N[C@@H](CO)C(=O)N[C@@H](Cc1ccccc1)C(=O)NCC(=O)N[C@@H](CC(C)C)C(=O)N[C@@H](CCCNC(=N)N)C(=O)N[C@@H](Cc1ccc(O)cc1)C(N)=O (Ac-YNK(Palmitoyl)NSFGLRY-NH2),EC50,KiSS-1 receptor [2],> 500 nM
CCCCCCCCCCCCCCCC(=O)N[C@@H](CCC(=O)NCCCC[C@H](NC(=O)[C@H](CC(N)=O)NC(=O)[C@H](Cc1ccc(O)cc1)NC(C)=O)C(=O)N[C@@H](CC(N)=O)C(=O)N[C@@H](CO)C(=O)N[C@@H](Cc1ccccc1)C(=O)NCC(=O)N[C@@H](CC(C)C)C(=O)N[C@@H](CCCNC(=N)N)C(=O)N[C@@H](Cc1ccc(O)cc1)C(N)=O)C(=O)O (Ac-YNK([γGlu-Palmitoyl])NSFGLRY-NH2),EC50,KiSS-1 receptor [2],24.4 nM
"CCCCCCCCCCCCCCCC(=O)N[C@@H](CCC(=O)NCCCC[C@H](NC(=O)[C@H](CC(N)=O)NC(=O)[C@H](Cc1ccc(O)cc1)NC(C)=O)C(=O)N[C@@H](CC(N)=O)C(=O)N[C@@H](CO)C(=O)N[C@@H](Cc1ccccc1)C(=O)NCc1cn([C@@H](CC(C)C)C(=O)N[C@@H](CCCNC(=N)N)C(=O)N[C@@H](Cc2ccc(O)cc2)C(N)=O)nn1)C(=O)O (Ac-YNK([γGlu-Palmitoyl])NSF[Glyψ(1,4-Tz)Leu]RY-NH2)",EC50,KiSS-1 receptor [2],216 nM
"CC(=O)N[C@@H](Cc1ccc(O)cc1)C(=O)N[C@@H](CC(N)=O)C(=O)N[C@@H](Cc1c[nH]c2ccccc12)C(=O)N[C@@H](CC(N)=O)C(=O)N[C@@H](CO)C(=O)N[C@@H](Cc1ccccc1)C(=O)NCc1cn([C@@H](CC(C)C)C(=O)N[C@@H](CCCNC(=N)N)C(=O)N[C@@H](Cc2ccc(O)cc2)C(N)=O)nn1 (Ac-YNWNSF[Glyψ(1,4-Tz)Leu]RY-NH2)","remaining at 6 h, 50 µM",[1],40.8%
same,Ratio EC50,Homo sapiens,> 10000
same,Ratio EC50,KiSS-1 receptor [18],30
same,EC50,[7],> 5000 nM
same,Activity,Ovis aries [19],Active
same,Activity,Ovis aries [20],5.4 ng/mL
same,Activity,Ovis aries [8],Active
same,EC50,KiSS-1 receptor [2],0.07 nM
same,Activity,Ovis aries [9],Active
same,fold change (FC),Ovis aries [21],>2
same,Activity,Ovis aries [15],Active
CC(=O)N[C@@H](Cc1ccc(O)cc1)C(=O)N[C@@H](CC(N)=O)C(=O)N[C@@H](Cc1c[nH]c2ccccc12)C(=O)N[C@@H](CC(N)=O)C(=O)N[C@@H](CO)C(=O)N[C@@H](Cc1ccccc1)C(=O)NNC(=O)N[C@@H](CC(C)C)C(=O)N[C@@H](CCCNC(=N)N)C(=O)N[C@@H](Cc1ccc(O)cc1)C(N)=O (Ac-YNWNSF[azaGly]LRY-NH2),Drug metabolism,[22],metabolite_detected
same,"remaining at 6 h, 50 µM",[1],8.4%
same,EC50,KiSS-1 receptor [2],0.006 nM
